According to article PMC10238757 (Pharmacology Research & Perspectives, 2023):

Experiments:
healthy participants = assay: Safety and tolerability, multiple ascending dose; type: in vivo, human; conditions: N=7
Summary of the method: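 AEs in healthy participants given oral test compound or placebo, recorded with grade and relation to treatment. Laboratory analyses, clinical parameters and suicidality were also monitored. Observation ran 360 h after dosing. Summaries were descriptive, with no formal statistics; parts 1–2 blinded and placebo-controlled, part 3 open-label.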

Single ascending dose = type: in vivo, human
Summary of the method: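 Healthy participants, double-blind cross-over between 2 cohorts of 9, randomized 6:3 drug:placebo each period. Single oral doses of 10–800 mg right after a moderate-fat breakfast (600 calories, 30% fat). Plasma sampled to 360 h (protocol first set 96 h); LLOQ 10 ng/mL. Non-compartmental analysis; dose proportionality by power model.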

## C=C(C)[C@@H]1CC[C@]2(NCCN3CCS(=O)(=O)CC3)CC[C@]3(C)[C@H](CC[C@@H]4[C@@]5(C)CC=C(C6=CC[C@@](COc7ncccc7C#N)(C(=O)O)CC6)C(C)(C)[C@@H]5CC[C@]43C)[C@@H]12 [GSK'937]
Healthy participants; MAD 50 mg QD
  All-cause AEs Grade 2, n occurrences (% of cohort): 1 (14)
  All-cause AEs Grade 3/4, n occurrences (% of cohort): 0
  All-cause AEs, n occurrences (% of cohort): 3 (29)
  Constipation, n occurrences (% of cohort): 0
  Diarrhea, n occurrences (% of cohort): 0
  Drug-related AEs Grade 2, n occurrences (% of cohort): 0
  Drug-related AEs Grade 3/4, n occurrences (% of cohort): 0
  Drug-related AEs, n occurrences (% of cohort): 0
  Headache, n occurrences (% of cohort): 1 (14)
  MDSD, n occurrences (% of cohort): 1 (14)
Healthy participants; MAD 100 mg QD
  Abdominal pain, n occurrences (% of cohort): 0
  All-cause AEs Grade 2, n occurrences (% of cohort): 0
  All-cause AEs Grade 3/4, n occurrences (% of cohort): 0
  All-cause AEs, n occurrences (% of cohort): 8 (71)
  Constipation, n occurrences (% of cohort): 0
  Diarrhea, n occurrences (% of cohort): 0
  Drug-related AEs Grade 2, n occurrences (% of cohort): 0
  Drug-related AEs Grade 3/4, n occurrences (% of cohort): 0
  Drug-related AEs, n occurrences (% of cohort): 1 (14)
  Headache, n occurrences (% of cohort): 0
  MDSD, n occurrences (% of cohort): 1 (14)
Healthy participants; MAD 500 mg QW
  Abdominal pain, n occurrences (% of cohort): 1 (14)
  All-cause AEs Grade 2, n occurrences (% of cohort): 0
  All-cause AEs Grade 3/4, n occurrences (% of cohort): 0
  All-cause AEs, n occurrences (% of cohort): 7 (57)
  Constipation, n occurrences (% of cohort): 0
  Drug-related AEs Grade 2, n occurrences (% of cohort): 0
  Drug-related AEs Grade 3/4, n occurrences (% of cohort): 0
  Drug-related AEs, n occurrences (% of cohort): 3 (43)
  Headache, n occurrences (% of cohort): 0
  MDSD, n occurrences (% of cohort): 1 (14)
Single ascending dose; SAD 800 mg
  t max, h median (range): 18.08 (12.1–24.1) h
Single ascending dose; after the 10-mg dose
  time up to which concentrations were quantifiable: up to 96 h
Single ascending dose; after the 30-mg dose, 5 of 6 participants
  time up to which concentrations were quantifiable: ≤ 264 h
Single ascending dose; all other doses except 1 individual in the 80-mg cohort
  time up to which concentrations were quantifiable: ≤ 360 h
Single ascending dose; human, plasma, oral, 10 mg
  AUC(0-t): 2490 ng·h/mL
  Cmax: 39.2 ng/mL
Single ascending dose; human, plasma, oral, 10 mg, t max, h median (range), SAD 10 mg
  Tmax: 6.98 h
Single ascending dose; human, plasma, oral, 30 mg
  Cmax: 127 ng/mL
Single ascending dose; human, plasma, oral, 30 mg, t 1/2 GM (%CVb), SAD 30 mg
  half-life: 75.9 h
Single ascending dose; human, plasma, oral, 30 mg, t max, h median (range), SAD 30 mg
  Tmax: 8 h
Single ascending dose; human, plasma, oral, 80 mg
  Cmax: 310 ng/mL
Single ascending dose; human, plasma, oral, 80 mg, t 1/2 GM (%CVb), SAD 80 mg
  half-life: 79.1 h
Single ascending dose; human, plasma, oral, 80 mg, t max, h median (range), SAD 80 mg
  Tmax: 7.98 h
Single ascending dose; human, plasma, oral, 160 mg
  Cmax: 529 ng/mL
Single ascending dose; human, plasma, oral, 160 mg, t 1/2 GM (%CVb), SAD 160 mg
  half-life: 91.8 h
Single ascending dose; human, plasma, oral, 160 mg, t max, h median (range), SAD 160 mg
  Tmax: 7.95 h
Single ascending dose; human, plasma, oral, 320 mg
  Cmax: 1010 ng/mL
Single ascending dose; human, plasma, oral, 320 mg, t 1/2 GM (%CVb), SAD 320 mg
  half-life: 96.8 h
Single ascending dose; human, plasma, oral, 320 mg, t max, h median (range), SAD 320 mg
  Tmax: 6.99 h
Single ascending dose; human, plasma, oral, 640 mg
  Cmax: 1460 ng/mL
Single ascending dose; human, plasma, oral, 640 mg, t 1/2 GM (%CVb), SAD 640 mg
  half-life: 82.6 h
Single ascending dose; human, plasma, oral, 640 mg, t max, h median (range), SAD 640 mg
  Tmax: 7 h
Single ascending dose; human, plasma, oral, 800 mg
  Cmax: 2860 ng/mL
Single ascending dose; human, plasma, oral, 800 mg, t 1/2 GM (%CVb), SAD 800 mg
  half-life: 67.4 h
Single ascending dose; human, plasma, oral, 800 mg, t max, h median (range), SAD 800 mg
  Tmax: 18 h
Single ascending dose; human, plasma, oral, Median t max, all single doses except the 800-mg dose
  Tmax: 7 to 8 h
Single ascending dose; human, plasma, oral, t 1/2, range across doses, part 1 single doses
  half-life: 67 to 97 h
Single ascending dose; human, plasma, oral, terminal phase half-life, all doses following single and repeat dosing
  half-life: ~72 h
